Reference: ChEMBL document CHEMBL1144684, “Evaluation of a series of naphthamides as potent, orally active vascular endothelial growth factor receptor-2 tyrosine kinase inhibitors” (J Med Chem, 2008)
In brackets after ≈: the same amount, converted by molar mass. Activity calls are given as the source filed them. The calls are words filed in the database; no cut-off is given here.

Experiments:
[1] = target: Angiopoietin-1 receptor (Homo sapiens, UniProt Q02763); assay: Inhibition of Tie2
[2] = target: Hepatocyte growth factor receptor (Homo sapiens, UniProt P08581); assay: Inhibition of c-Met
[3] = target: Tyrosine-protein kinase Lck (Homo sapiens, UniProt P06239); assay: Inhibition of Lck
[4] = target: T1, Aurora kinase A (Homo sapiens, UniProt O14965); assay: Inhibition of Aurora A
T1 sequence (O14965 whole entry): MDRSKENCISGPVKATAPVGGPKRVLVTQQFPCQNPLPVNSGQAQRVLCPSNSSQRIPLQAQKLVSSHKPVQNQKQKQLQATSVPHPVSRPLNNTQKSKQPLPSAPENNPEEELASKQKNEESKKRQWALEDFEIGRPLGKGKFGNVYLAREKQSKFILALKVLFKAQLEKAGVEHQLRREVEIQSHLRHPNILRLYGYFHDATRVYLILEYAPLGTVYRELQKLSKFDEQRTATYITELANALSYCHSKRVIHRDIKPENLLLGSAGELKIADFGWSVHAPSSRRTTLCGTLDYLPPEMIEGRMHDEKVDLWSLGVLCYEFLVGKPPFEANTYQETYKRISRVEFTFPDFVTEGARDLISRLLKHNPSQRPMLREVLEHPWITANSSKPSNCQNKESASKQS

[5] = target: Vascular endothelial growth factor receptor 2 (Homo sapiens, UniProt P35968)
[6] = system: HUVEC; assay: Selectivity of IC50 for VEGF-induced proliferation over IC50 for bFGF-induced proliferation of HUVEC; format: functional, Homo sapiens
Summary of the method: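 HUVECs were seeded at 3000 cells/well in DMEM/10% FBS with pen/strep and cultured for 22 h. They were preincubated 2 h with serially diluted compound, then stimulated with 50 ng/mL VEGF or 20 ng/mL bFGF for 72 h at 37 °C, 5% CO2. Cells were washed, frozen at -70 °C and stained with CyQuant. IC50s came from a four-parameter logistic fit, averaged over ≥2 experiments; the VEGF IC50 was compared against the bFGF IC50.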

[7] = system: HUVEC; assay: Inhibition of bFGF-induced proliferation of HUVEC; format: functional, cell-based; settings: Homo sapiens
Summary of the method: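 HUVEC seeded at 3000/well in DMEM with 10% FBS, 22 h; 2 h preincubation with serial compound dilutions, then 50 ng/mL VEGF or 20 ng/mL bFGF for 72 h at 37 °C. Freeze–thaw, CyQuant DNA dye read-out; IC50 by four-parameter logistic fit, averaged over ≥2 experiments.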

[8] = target: Aurora kinase B (Homo sapiens, UniProt Q96GD4); assay: Inhibition of Aurora B
[9] = system: HUVEC; assay: Inhibition of VEGF-induced proliferation of HUVEC; format: functional, cell-based; settings: Homo sapiens
[10] = AUC (0 to infinity) in Sprague-Dawley rat at 2 mg/kg, po; format: ADME, organism-based; set-up: time infinity, dose 2 mg/kg, route oral; settings: plasma
Summary of the method: (§1)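 Male Sprague–Dawley rats dosed iv via femoral vein as DMSO solution (1 or 0.5 mg/kg) or po by gavage as OraPlus suspension (pH 2.0–2.2 with methanesulfonic acid; 10 or 2 mg/kg). Serial jugular blood over 12–24 h; plasma acetonitrile precipitation, LC-MS/MS (MRM) with internal standard; noncompartmental parameters.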

[11] = Intrinsic clearance in human liver microsomes at 1 uM; format: ADME, Microsome; settings: read-out: Stability
Summary of the method: (§2)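 Human or rat liver microsomes (0.25 mg protein/mL) with 1 mM NADPH, 2 mM MgCl2 in 50 mM potassium phosphate pH 7.4 at 37 °C; compound 1 µM final. Sampled 0–40 min into acetonitrile, LC-MS/MS; ln % remaining vs time slope gives T1/2; CLint = (0.693/T1/2)/0.25 mg/mL.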

[12] = Cmax in Sprague-Dawley rat at 2 mg/kg, po; format: ADME, organism-based; set-up: dose 2 mg/kg, route oral; settings: in vivo; summary of the method: as §1
[13] = Intrinsic clearance in rat liver microsomes at 1 uM; format: ADME, Microsome; settings: read-out: Stability; summary of the method: as §2
[14] = Half life in Sprague-Dawley rat at 0.5 mg/kg, iv; format: ADME, organism-based; set-up: dose 0.5 mg/kg, route intravenous; settings: in vivo; summary of the method: as §1
[15] = Oral bioavailability in Sprague-Dawley rat at 2 mg/kg; format: ADME, organism-based; settings: in vivo
Summary of the method: (§3)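 Male Sprague–Dawley rats dosed iv at 0.5 mg/kg as DMSO solution or po at 2 mg/kg as suspension in 100% OraPlus. Serial jugular blood, plasma LC-MS/MS quantitation, noncompartmental analysis.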

[16] = Clearance in Sprague-Dawley rat at 0.5 mg/kg, iv; format: ADME, organism-based; set-up: dose 0.5 mg/kg, route intravenous; settings: in vivo; summary of the method: as §1
[17] = Tmax in Sprague-Dawley rat at 2 mg/kg, po; format: ADME, organism-based; set-up: dose 2 mg/kg, route oral; settings: in vivo; summary of the method: as §3
[18] = Volume of distribution at steady state in Sprague-Dawley rat at 0.5 mg/kg, iv; format: ADME, organism-based; set-up: dose 0.5 mg/kg, route intravenous; settings: in vivo, read-out: Vdss; summary of the method: as §3
[19] = Aqueous solubility in 0.01 N Hcl; format: physicochemical
[20] = target: Vascular endothelial growth factor receptor 3 (Homo sapiens) (UniProt P35916); assay: Inhibition of human VEGFR3

Chain of Aurora kinase B (Q96GD4 whole entry): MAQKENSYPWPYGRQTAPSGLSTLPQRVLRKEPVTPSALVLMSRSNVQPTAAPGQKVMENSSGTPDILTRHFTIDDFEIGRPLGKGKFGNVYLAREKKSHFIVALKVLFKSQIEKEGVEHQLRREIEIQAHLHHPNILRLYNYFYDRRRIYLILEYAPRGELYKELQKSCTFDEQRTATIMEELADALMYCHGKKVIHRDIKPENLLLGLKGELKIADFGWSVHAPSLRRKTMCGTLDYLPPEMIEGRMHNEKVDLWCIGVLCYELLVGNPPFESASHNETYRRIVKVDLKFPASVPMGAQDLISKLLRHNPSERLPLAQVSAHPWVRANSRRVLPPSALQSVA
Chain of Hepatocyte growth factor receptor (P08581 whole entry): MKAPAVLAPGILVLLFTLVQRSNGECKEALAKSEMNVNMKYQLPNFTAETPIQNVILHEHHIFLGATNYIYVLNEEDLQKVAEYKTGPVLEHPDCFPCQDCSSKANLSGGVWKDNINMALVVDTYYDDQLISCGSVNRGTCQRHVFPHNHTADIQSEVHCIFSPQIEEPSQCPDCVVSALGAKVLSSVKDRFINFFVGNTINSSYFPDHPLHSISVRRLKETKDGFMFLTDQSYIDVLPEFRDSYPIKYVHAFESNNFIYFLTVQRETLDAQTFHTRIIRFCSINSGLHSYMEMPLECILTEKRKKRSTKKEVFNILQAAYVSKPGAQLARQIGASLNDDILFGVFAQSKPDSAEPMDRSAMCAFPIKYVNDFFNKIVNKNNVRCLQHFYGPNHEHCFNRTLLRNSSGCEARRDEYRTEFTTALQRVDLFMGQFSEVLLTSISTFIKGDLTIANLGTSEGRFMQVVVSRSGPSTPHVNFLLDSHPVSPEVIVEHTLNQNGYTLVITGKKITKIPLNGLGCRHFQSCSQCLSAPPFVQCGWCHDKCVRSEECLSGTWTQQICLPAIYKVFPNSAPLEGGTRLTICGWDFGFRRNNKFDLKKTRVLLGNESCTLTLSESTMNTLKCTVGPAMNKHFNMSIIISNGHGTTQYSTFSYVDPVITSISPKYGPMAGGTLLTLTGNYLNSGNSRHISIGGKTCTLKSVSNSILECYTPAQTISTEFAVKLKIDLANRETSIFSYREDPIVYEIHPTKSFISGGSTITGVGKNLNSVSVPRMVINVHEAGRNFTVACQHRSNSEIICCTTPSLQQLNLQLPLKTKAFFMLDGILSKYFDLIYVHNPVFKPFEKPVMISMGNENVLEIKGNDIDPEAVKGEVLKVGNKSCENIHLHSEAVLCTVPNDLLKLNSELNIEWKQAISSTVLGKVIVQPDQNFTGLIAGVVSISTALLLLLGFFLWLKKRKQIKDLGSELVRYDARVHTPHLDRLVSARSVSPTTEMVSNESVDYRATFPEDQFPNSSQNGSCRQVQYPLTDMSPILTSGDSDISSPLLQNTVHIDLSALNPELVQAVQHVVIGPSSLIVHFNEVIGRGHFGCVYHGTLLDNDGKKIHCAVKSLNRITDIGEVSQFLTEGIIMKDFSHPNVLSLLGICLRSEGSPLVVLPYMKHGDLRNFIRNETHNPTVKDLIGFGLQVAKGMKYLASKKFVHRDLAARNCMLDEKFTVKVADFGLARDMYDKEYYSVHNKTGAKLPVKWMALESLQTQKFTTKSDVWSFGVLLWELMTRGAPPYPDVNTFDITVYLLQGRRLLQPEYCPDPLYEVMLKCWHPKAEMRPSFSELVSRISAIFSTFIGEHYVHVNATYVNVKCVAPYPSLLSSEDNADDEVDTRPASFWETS
Chain of Vascular endothelial growth factor receptor 2 (P35968 whole entry): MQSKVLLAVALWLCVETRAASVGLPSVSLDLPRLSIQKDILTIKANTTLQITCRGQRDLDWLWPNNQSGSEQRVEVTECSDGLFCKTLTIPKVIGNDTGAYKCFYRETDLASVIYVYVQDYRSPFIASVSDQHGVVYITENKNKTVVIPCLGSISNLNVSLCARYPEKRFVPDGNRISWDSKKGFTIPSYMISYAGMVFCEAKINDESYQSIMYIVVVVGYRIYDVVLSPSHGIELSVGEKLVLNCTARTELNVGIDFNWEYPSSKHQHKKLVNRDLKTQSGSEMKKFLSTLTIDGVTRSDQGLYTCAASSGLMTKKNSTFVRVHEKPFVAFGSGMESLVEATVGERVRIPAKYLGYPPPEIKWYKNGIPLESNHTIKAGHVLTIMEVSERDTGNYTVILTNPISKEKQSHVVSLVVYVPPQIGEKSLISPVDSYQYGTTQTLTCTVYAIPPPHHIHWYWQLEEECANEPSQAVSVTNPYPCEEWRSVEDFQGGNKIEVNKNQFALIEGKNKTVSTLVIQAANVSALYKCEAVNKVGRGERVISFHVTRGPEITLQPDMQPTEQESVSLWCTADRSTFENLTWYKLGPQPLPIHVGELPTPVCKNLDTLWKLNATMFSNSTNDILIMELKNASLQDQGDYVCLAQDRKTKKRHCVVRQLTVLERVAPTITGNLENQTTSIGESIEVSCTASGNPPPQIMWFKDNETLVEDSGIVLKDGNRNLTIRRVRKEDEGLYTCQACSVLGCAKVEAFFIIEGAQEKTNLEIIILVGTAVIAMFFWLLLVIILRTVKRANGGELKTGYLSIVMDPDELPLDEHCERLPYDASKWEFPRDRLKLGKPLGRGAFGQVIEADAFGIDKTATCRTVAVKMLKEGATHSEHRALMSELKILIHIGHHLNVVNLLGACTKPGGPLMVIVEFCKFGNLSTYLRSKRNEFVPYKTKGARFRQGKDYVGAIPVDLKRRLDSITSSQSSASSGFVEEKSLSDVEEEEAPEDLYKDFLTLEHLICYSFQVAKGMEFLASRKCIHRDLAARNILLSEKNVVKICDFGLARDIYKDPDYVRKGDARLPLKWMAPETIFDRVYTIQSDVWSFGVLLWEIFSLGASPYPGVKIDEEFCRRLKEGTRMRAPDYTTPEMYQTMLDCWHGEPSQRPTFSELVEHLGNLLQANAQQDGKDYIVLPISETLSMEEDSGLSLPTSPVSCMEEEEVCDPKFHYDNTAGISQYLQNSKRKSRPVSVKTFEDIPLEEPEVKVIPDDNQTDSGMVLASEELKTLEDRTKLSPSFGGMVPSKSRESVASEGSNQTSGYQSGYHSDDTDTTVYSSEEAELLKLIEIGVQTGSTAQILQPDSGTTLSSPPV
Chain of Angiopoietin-1 receptor (Q02763 whole entry): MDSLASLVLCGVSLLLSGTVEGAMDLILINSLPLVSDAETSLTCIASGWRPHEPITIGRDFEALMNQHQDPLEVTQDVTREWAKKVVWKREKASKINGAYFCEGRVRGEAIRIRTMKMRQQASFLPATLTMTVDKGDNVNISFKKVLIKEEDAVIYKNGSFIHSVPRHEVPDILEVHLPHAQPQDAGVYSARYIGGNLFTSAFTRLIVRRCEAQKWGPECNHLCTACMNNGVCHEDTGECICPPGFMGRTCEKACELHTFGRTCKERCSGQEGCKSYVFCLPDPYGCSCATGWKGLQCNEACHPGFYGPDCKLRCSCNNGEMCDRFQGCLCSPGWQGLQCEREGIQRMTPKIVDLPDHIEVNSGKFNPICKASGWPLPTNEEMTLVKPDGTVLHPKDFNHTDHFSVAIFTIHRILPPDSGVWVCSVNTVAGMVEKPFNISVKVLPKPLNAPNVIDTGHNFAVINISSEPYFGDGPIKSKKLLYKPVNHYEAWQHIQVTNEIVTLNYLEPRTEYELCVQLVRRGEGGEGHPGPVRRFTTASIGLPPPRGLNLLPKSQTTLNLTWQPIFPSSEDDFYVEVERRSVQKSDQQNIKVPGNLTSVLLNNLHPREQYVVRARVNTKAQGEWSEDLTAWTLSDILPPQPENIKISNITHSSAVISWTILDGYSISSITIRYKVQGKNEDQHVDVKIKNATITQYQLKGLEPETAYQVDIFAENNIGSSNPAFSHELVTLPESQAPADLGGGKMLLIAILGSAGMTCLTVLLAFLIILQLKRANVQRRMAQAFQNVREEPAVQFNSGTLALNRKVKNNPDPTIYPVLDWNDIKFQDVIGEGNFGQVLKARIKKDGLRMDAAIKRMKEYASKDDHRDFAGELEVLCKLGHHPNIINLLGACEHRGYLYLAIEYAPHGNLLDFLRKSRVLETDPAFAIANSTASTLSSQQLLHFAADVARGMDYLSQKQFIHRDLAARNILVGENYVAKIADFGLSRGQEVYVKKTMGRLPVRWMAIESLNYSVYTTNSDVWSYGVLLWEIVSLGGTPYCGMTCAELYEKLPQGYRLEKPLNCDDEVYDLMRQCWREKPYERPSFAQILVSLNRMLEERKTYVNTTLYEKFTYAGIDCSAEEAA
Chain of Tyrosine-protein kinase Lck (P06239 whole entry): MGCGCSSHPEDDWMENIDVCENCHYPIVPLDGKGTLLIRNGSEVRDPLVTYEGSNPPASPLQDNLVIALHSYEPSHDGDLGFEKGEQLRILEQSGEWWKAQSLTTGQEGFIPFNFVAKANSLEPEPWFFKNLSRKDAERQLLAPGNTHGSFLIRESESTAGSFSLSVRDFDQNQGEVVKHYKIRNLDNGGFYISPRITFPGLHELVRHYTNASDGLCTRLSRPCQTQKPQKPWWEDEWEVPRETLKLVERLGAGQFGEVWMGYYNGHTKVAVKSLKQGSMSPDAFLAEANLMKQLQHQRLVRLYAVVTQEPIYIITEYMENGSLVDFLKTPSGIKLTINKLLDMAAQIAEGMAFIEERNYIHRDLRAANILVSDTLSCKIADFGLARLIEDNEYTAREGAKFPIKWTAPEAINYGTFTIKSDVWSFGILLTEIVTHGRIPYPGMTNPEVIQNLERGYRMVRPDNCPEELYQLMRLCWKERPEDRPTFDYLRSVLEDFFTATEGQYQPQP

Structure (SMILES) | IC50 [1] [µM] | IC50 [2] [µM] | IC50 [3] [µM] | IC50 [4] [µM] | IC50 [5] [µM] | Selectivity ratio [6] | IC50 [7] [µM] | IC50 [8] [µM] | IC50 [9] [µM] | AUC(0-inf) [10] [ng·h/mL] | microsomal CLint at 1 µM [11] [µL/min/mg] | Cmax [12] [ng/mL] | microsomal CLint at 1 µM [13] [µL/min/mg] | half-life [14] [min] | bioavailability [15] [%] | clearance [16] [mL/min/kg] | Tmax [17] [min] | Vd [18] [L/kg] | solubility [19] [µg/mL] | Activity [20]
COc1cc2nccc(Oc3ccc4c(C(=O)NC(C)(C)C)cccc4c3)c2cc1OC | 25 | 11 | 4.3 | 3.7 | 1.5 | >100 |  |  |  |  |  |  |  |  |  |  |  |  |  | 
COc1cc2nccc(Oc3ccc4c(C(=O)NCC5CC5)cccc4c3)c2cc1OC | 9.4 | 5.3 | 1.1 | 0.84 | 0.011 |  | 1.14 | 0.01 | 0.022 |  |  |  |  |  |  |  |  |  |  | 
COCCNC(=O)c1cccc2cc(Oc3ccnc4cc(OC)ccc34)ccc12 | 25 | 20 |  | 8.3 | 0.028 | >100 |  |  | 0.02 |  |  |  |  |  |  |  |  |  |  | 
COCCNC(=O)c1cccc2cc(Oc3ccnc4cc(OC)c(C(N)=O)cc34)ccc12 | 8.3 | 6.7 |  | 8.3 | 0.022 | >100 |  | 0.233 | 0.0008 | 164 | 4 | 61 | 95 | 18.6 | 12 | 50.8 | 18 | 0.751 |  | 
COc1cc2nccc(Oc3ccc4c(C(=O)NC5CCC5)cccc4c3)c2cc1OC | 4 | 7.6 | 1 | 0.44 | 0.0013 | >100 | 1.14 |  | 0.0068 |  |  |  |  |  |  |  |  |  |  | 
CCNC(=O)c1cccc2cc(Oc3ccnc4cc(OC)c(OC)cc34)ccc12 | 25 | 20 | 1.2 | 1.5 | 0.0013 | >100 | 0.15 | 0.046 | 0.00033 |  |  |  |  |  |  |  |  |  |  | 
CNC(=O)c1cccc2cc(Oc3ccnc4cc(OC)c(OC)cc34)ccc12 | 25 | 20 | 0.7 | 3.6 |  |  | 0.046 | 0.11 | 0.00045 |  |  |  |  |  |  |  |  |  |  | 
COc1cc2nccc(Oc3ccc4c(C(N)=O)cccc4c3)c2cc1C(N)=O | 5.3 | 7.4 |  | 6.8 |  |  |  | 0.39 |  |  |  |  |  |  |  |  |  |  |  | 
COc1cc2nccc(Oc3ccc4c(C(=O)Nc5ccc(Cl)cc5)cccc4c3)c2cc1OC | 0.58 |  |  | 0.371 |  |  | 1.14 |  | 0.0076 |  |  |  |  |  |  |  |  |  | 1.1 (≈ 2.27 µM) | 
CCCNC(=O)c1cccc2cc(Oc3ccnc4cc(OC)c(OC)cc34)ccc12 | 4.3 |  | 1.3 | 1.7 |  |  | 0.6 |  | 0.0074 |  |  |  |  |  |  |  |  |  |  | 
COc1ccc2c(Oc3ccc4c(C(N)=O)cccc4c3)ccnc2c1 | 25 | 20 |  | 8.3 |  |  |  | 0.13 | 0.016 |  |  |  |  |  |  |  |  |  |  | 
COc1cc2nccc(Oc3ccc4c(C(=O)NC(C)C)cccc4c3)c2cc1OC | 25 | 20 | 1.8 | 3.6 | 0.0059 | >100 | 1.14 | 0.19 | 0.0044 |  |  |  |  |  |  |  |  |  |  | 
COCCNC(=O)c1cccc2cc(Oc3ncnc4cc(OC)c(OC)cc34)ccc12 | 8.3 | 20 |  | 25 | 0.314 | >100 |  | 0.385 |  |  |  |  |  |  |  |  |  |  |  | Active
COc1cc2ncnc(Oc3ccc4c(C(N)=O)cccc4c3)c2cc1OC | 8.3 | 20 |  | 8.3 |  |  |  | 0.68 | 0.016 |  |  |  |  |  |  |  |  |  |  | 
COc1cc2ncnc(Oc3ccc4c(C(=O)NC5CC5)cccc4c3)c2cc1OC | 7.4 | 20 |  | 8.3 | 0.0029 | >100 |  | 0.36 | 0.0073 |  |  |  |  |  |  |  |  |  |  | 
COc1cc2nccc(Oc3ccc4c(C(=O)NCC(F)(F)F)cccc4c3)c2cc1OC | 25 | 20 | 25 | 0.93 | 0.0038 |  | 1.14 | 0.016 | 0.024 |  |  |  |  |  |  |  |  |  |  | 
COc1cc2nccc(Oc3ccc4c(C(=O)NC5CC5)cccc4c3)c2cc1C(N)=O | 1.8 | 20 |  | 4.4 | 0.00037 | >100 |  | 0.185 | 0.0012 | 900 | 12 | 715 | 16 | 75.6 | 39 | 8.47 | 40.2 | 0.379 |  | 
COCCCNC(=O)c1cccc2cc(Oc3ccnc4cc(OC)c(OC)cc34)ccc12 | 8.3 |  | 1 | 3.5 | 0.0042 | >100 |  |  | 0.0071 |  |  |  |  |  |  |  |  |  |  | 
COc1cc2nccc(Oc3ccc4c(C(=O)NC5(C)CC5)cccc4c3)c2cc1OC | 1.1 | 5 | 2 | 0.56 |  |  | 1.14 | 0.062 | 0.07 |  |  |  |  |  |  |  |  |  |  | 
COc1ccc2c(Oc3ccc4c(C(=O)NC5CC5)cccc4c3)ccnc2c1 | 8.3 | 20 |  | 8.3 | 0.00045 | >100 |  |  | 0.0034 |  |  |  |  |  |  |  |  |  |  | 
COc1cc2nccc(Oc3ccc4c(C(=O)NC5CCCC5)cccc4c3)c2cc1OC | 1.4 | 3.2 | 1.3 | 0.62 | 0.015 | >100 | 1.14 |  | 0.0066 |  |  |  |  |  |  |  |  |  |  | 
